High-throughput results (PubChem BioAssay)
This is a sample that favours compounds with a hit; in the whole collection about 3.5% have one here.
RGS4 act – potentiators or activators of RGS4. HEK293 M3R/inducible RGS4, carbachol calcium flux Fluo4; stronger effect = lower value. 310,000 tested, 0.92% active. AID 463111. B-score at 10 µM;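 active = B-score of the integrated calcium signal more than 4 SD below the library mean, with starting fluorescence not abnormally high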;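 note: negative B-score means reduced calcium response which marks RGS4 activation or potentiation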
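Material: M3R-expressing HEK293 line, RGS4 induced by doxycycline | Schedule: Overnight RGS4 induction, 30 min dye load 37 °C, 20 min compound RT | Measured by: Fluo4 fluorescence kinetic imaging of calcium | Read-out: Integrated calcium ratio converted to B score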
MrgX1 antag – blocks BAM8-22 activation of human MrgX1 receptor; Q96LB2; MRGX1-HEK293 calcium flux, Fluo-4, BAM8-22 antagonism; stronger effect = lower value; B-score at 10 µM; 310,000 tested, 1.3% active; AID 588676;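 active = calcium-response B-score plate-corrected more than 3 library SD below zero, starting fluorescence within 5 deviations, no agonist response on first addition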;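 note: peak minus trough fluorescence over baseline after final BAM8-22 challenge near maximal dose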
Target sequence (Q96LB2 whole entry, looked up): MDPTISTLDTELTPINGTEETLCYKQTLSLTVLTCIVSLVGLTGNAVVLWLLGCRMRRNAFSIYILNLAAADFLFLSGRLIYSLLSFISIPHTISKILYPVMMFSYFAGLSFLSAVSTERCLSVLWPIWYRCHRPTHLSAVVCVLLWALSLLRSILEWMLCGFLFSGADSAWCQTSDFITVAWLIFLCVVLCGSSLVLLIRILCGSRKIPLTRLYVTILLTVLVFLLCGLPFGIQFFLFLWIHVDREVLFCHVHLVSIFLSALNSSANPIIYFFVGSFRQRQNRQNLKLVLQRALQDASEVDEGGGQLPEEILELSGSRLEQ
RGS4 inh – human RGS4 inhibition; HEK293 M3R/RGS4 inducible, Fluo-4 calcium flux; stronger effect = higher value; triggered by carbachol at its EC20; B-score at 10 µM; 310,000 tested, 0.45% active; AID 463165;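 active = B-score, a plate-corrected calcium signal, over three deviations above library mean, with baseline fluorescence within five deviations of library mean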;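 note: RGS4 expression induced by doxycycline in cells with stable M3 receptor; B-score is computed from the integrated fluorescence ratio over baseline after carbachol; higher B-score means a larger calcium signal and so more RGS4 inhibition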
Target sequence (P49798 whole entry, looked up): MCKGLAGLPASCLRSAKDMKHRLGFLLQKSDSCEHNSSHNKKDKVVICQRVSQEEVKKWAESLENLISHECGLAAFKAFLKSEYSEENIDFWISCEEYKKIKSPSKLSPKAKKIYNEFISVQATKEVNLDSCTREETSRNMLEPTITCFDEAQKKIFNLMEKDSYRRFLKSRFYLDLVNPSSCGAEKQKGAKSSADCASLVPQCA
MrgX1 ag – activates human MrgX1 receptor signaling. 310,000 tested, 0.44% active. MrgX1-HEK293 cells, Fluo-4 calcium fluorescence, agonist mode; stronger effect = higher value. Q96LB2. B-score at 10 µM;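 active = calcium response B-score plate-corrected fluorescence ratio at least 3 library SD, with starting fluorescence B-score inside 5 SD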
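Test system: HEK293 cells stably expressing human MrgX1 receptor; amount: 15,000 cells per well; doses: compound delivered in addition one of three; times: overnight plating before 1 h dye loading; detection: Fluo-4 NW calcium-flux fluorescence, kinetic read; read-out basis: B-scored fluorescence response ratio; controls: positive and negative controls per plate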
MrgX1 PAM – allosterically activates human MrgX1 receptor signaling; B-score at 10 µM; AID 588675; Q96LB2; MrgX1-HEK293, Fluo-4 calcium flux, FDSS; stronger effect = higher value; 310,000 tested, 0.63% active;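 active = plate-corrected calcium response at least 3 library SD above typical, normal starting fluorescence, not activating the receptor alone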;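 note: compound read alongside a low EC10 to EC30 dose of BAM8-22 agonist; peak minus trough fluorescence over baseline measured at the second addition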
MrgX1 PAM conf – human MrgX1 positive allosteric modulation, re-confirmation. activation (ratio percentage), % at 10 µM. shares compounds with MrgX1 PAM. MrgX1-HEK293, Fluo-4 calcium fluorescence, FDSS. 1,200 tested, 13% active;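 active = ratio at least 3 SD above the weak peptide control, stable starting fluorescence, no direct agonism earlier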;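 note: compound followed by low BAM8-22 agonist challenge near EC20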
HEK293 Ca flux – activity in parental HEK293 cells lacking MrgX1; shares compounds with MrgX1 antag; Fluo-4 calcium fluorescence, FDSS; fluorescence ratio F(max-min)/F0 at 10 µM; 4,000 tested, 2% active;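 active = duplicate-averaged calcium fluorescence ratio at least three times the standard deviation of buffer wells, a nonspecific response in parental cells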
HEK293 Ca counter – counter-screen for MrgX1 allosteric activators: effect in parental HEK293 cells | parental HEK293 calcium flux, Fluo-4 fluorescence ratio; stronger effect = higher value | shares compounds with MrgX1 antag | AID 624114 | 4,000 tested, 0.4% active | fluorescence ratio F(max-min)/F0 at 10 µM;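 active = calcium fluorescence ratio, averaged over duplicates, at least 3 SD of the buffer-well ratio, meaning a nonspecific response in receptor-free cells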;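 note: untransfected parental HEK293 lacking MrgX1 used as counterscreen for MrgX1 allosteric activators; fluorescence change taken during the second addition on a kinetic imager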
HEK293 Ca cntr2 – MrgX1 activator counter-screen hit in parental HEK293 cells; shares compounds with MrgX1 antag; Fluo-4 calcium fluorescence (FDSS); stronger effect = higher value; fluorescence ratio F(max-min)/F0 at 10 µM; 4,000 tested, 8.7% active; AID 624115;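 active = calcium fluorescence ratio at least three times the spread of buffer wells, meaning a non-specific response in parental cells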
A number is an active result.

Results for Cn1c(=O)n(C)c2cc(C(N)=O)ccc21 ?
RGS4 act: inactive; MrgX1 antag: inactive; RGS4 inh: inactive; MrgX1 ag: inactive; MrgX1 PAM: 15; MrgX1 PAM conf: inactive; HEK293 Ca flux: inactive; HEK293 Ca counter: inactive; HEK293 Ca cntr2: inactive

What do the screens show for `COc1ccc(C)cc1NC(=O)C(C)N(c1ccc(C)cc1)S(C)(=O)=O` (stereo not drawn)?
RGS4 act: inactive; MrgX1 antag: inactive; RGS4 inh: inactive; MrgX1 ag: inactive; MrgX1 PAM: 7.6; MrgX1 PAM conf: inactive; HEK293 Ca flux: inactive; HEK293 Ca counter: inactive; HEK293 Ca cntr2: inactive

How did CC(=O)Cc1nsc(NC(=O)c2ccc(-c3cc(Cl)ccc3Cl)o2)n1 do in these assays?
RGS4 act: inactive; MrgX1 antag: inactive; RGS4 inh: inactive; MrgX1 ag: inactive; MrgX1 PAM: 40; MrgX1 PAM conf: 32%; HEK293 Ca flux: inactive; HEK293 Ca counter: inactive; HEK293 Ca cntr2: inactive

How did CS(=O)(=O)c1ccc2nc(NC(=O)c3cccs3)sc2c1 do in these assays?
MrgX1 antag: inactive; MrgX1 ag: inactive; MrgX1 PAM: 24; MrgX1 PAM conf: 17%; HEK293 Ca flux: inactive; HEK293 Ca counter: inactive; HEK293 Ca cntr2: inactive

How did N#CC(C(=O)NC1CC1)c1nc2ccccc2nc1N1CCN(C/C=C/c2ccccc2)CC1 (stereo not drawn) do in these assays?
RGS4 act: inactive; MrgX1 antag: inactive; RGS4 inh: inactive; MrgX1 ag: inactive; MrgX1 PAM: 9.3; MrgX1 PAM conf: inactive; HEK293 Ca flux: inactive; HEK293 Ca counter: inactive; HEK293 Ca cntr2: inactive

How did O=S(=O)(Nc1ncnc2c1oc1ccccc12)c1ccc(Cl)s1 do in these assays?
RGS4 act: inactive; MrgX1 antag: inactive; RGS4 inh: inactive; MrgX1 ag: inactive; MrgX1 PAM: 19; MrgX1 PAM conf: inactive; HEK293 Ca flux: inactive; HEK293 Ca counter: inactive; HEK293 Ca cntr2: inactive

What do the screens show for `COC(=O)Cc1ccc(OC(=O)c2cccc(S(=O)(=O)N3CCN(C)CC3)c2)cc1`?
RGS4 act: inactive; MrgX1 antag: inactive; RGS4 inh: inactive; MrgX1 ag: inactive; MrgX1 PAM: inactive

How did c1ccc2c(c1)COC(CNC1CCCCC1)OC2 do in these assays?
RGS4 act: inactive; MrgX1 antag: inactive; RGS4 inh: inactive; MrgX1 ag: inactive; MrgX1 PAM: inactive

What do the screens show for `COc1ccc(OC)c(-c2csc(NC(=O)Cc3cccs3)n2)c1`?
RGS4 act: inactive; MrgX1 antag: inactive; RGS4 inh: inactive; MrgX1 ag: inactive; MrgX1 PAM: 7.2; MrgX1 PAM conf: inactive; HEK293 Ca flux: inactive; HEK293 Ca counter: inactive; HEK293 Ca cntr2: inactive

How did Cc1ccc(Cn2ccnc2C(=O)Nc2ccccc2)cc1 do in these assays?
RGS4 act: inactive; MrgX1 antag: inactive; RGS4 inh: inactive; MrgX1 ag: inactive; MrgX1 PAM: 9.7; MrgX1 PAM conf: inactive; HEK293 Ca flux: inactive; HEK293 Ca counter: inactive; HEK293 Ca cntr2: inactive

How did O=C(OCc1ccccc1)/C(=C(\O)c1ccccc1Br)c1ccc(-c2ccccc2)cn1 do in these assays?
RGS4 act: inactive; MrgX1 antag: inactive; RGS4 inh: inactive; MrgX1 ag: inactive; MrgX1 PAM: inactive

What do the screens show for `COc1ccccc1N=c1oc2cc(O)ccc2cc1C(N)=O`?
RGS4 act: inactive; MrgX1 antag: inactive; RGS4 inh: inactive; MrgX1 ag: inactive; MrgX1 PAM: inactive

What do the screens show for `Cc1ccc(C(=O)CCS(=O)(=O)c2ccc(Br)cc2)cc1`?
RGS4 act: inactive; MrgX1 antag: inactive; RGS4 inh: inactive; MrgX1 ag: inactive; MrgX1 PAM: inactive

What do the screens show for `COc1ccc(S(=O)(=O)N(CC(=O)NC2CC3CCC2C3)c2ccccc2OC)cc1` (stereo not drawn)?
RGS4 act: inactive; MrgX1 antag: inactive; RGS4 inh: inactive; MrgX1 ag: inactive; MrgX1 PAM: 8.3; MrgX1 PAM conf: inactive; HEK293 Ca flux: inactive; HEK293 Ca counter: inactive; HEK293 Ca cntr2: inactive

Results for COc1ccc2nc(NC(=S)N(C)C)sc2c1 ?
RGS4 act: inactive; MrgX1 antag: inactive; RGS4 inh: inactive; MrgX1 ag: inactive; MrgX1 PAM: 12; MrgX1 PAM conf: inactive; HEK293 Ca flux: inactive; HEK293 Ca counter: inactive; HEK293 Ca cntr2: inactive

Results for COc1cccc(/C=N/NC(=O)CNC(=O)C(c2ccccc2)c2ccccc2)c1O ?
RGS4 act: inactive; MrgX1 antag: inactive; RGS4 inh: inactive; MrgX1 ag: inactive; MrgX1 PAM: inactive

What do the screens show for `CCOC(=O)Cc1csc(NS(=O)(=O)c2ccc3ccccc3c2)n1`?
RGS4 act: inactive; MrgX1 antag: inactive; RGS4 inh: inactive; MrgX1 ag: inactive; MrgX1 PAM: inactive

Results for OCCC1CN(Cc2cccc3nccnc23)CCN1Cc1ccc(F)cc1 (stereo not drawn) ?
RGS4 act: inactive; MrgX1 antag: inactive; RGS4 inh: inactive; MrgX1 ag: inactive; MrgX1 PAM: inactive

Results for CCOC(=O)c1c(-c2ccccc2)csc1NC(=O)/C(C#N)=C/c1ccc(O)c(OC)c1 ?
RGS4 act: inactive; MrgX1 antag: inactive; RGS4 inh: inactive; MrgX1 ag: inactive; MrgX1 PAM: 117; MrgX1 PAM conf: inactive; HEK293 Ca flux: 0.049; HEK293 Ca counter: inactive; HEK293 Ca cntr2: 85

Results for O=C(C1CC(=O)N(C2CCCCC2)C1)N1CCN(c2cccc(C(F)(F)F)c2)CC1 (stereo not drawn) ?
RGS4 act: inactive; MrgX1 antag: inactive; RGS4 inh: inactive; MrgX1 ag: inactive; MrgX1 PAM: inactive

Results for O=C(O)c1ccccc1C(=O)NCc1ccc2c(c1)OCO2 ?
RGS4 act: inactive; MrgX1 antag: inactive; RGS4 inh: inactive; MrgX1 ag: inactive; MrgX1 PAM: inactive

Results for COc1cc(OC)c(C2SCCCS2)cc1OC ?
RGS4 act: inactive; MrgX1 antag: inactive; RGS4 inh: inactive; MrgX1 ag: inactive; MrgX1 PAM: 13; MrgX1 PAM conf: 6.3%; HEK293 Ca flux: inactive; HEK293 Ca counter: inactive; HEK293 Ca cntr2: inactive

How did COc1ccc2c(c1)OC(c1ccccc1)(C(F)(F)F)NC2=O (stereo not drawn) do in these assays?
RGS4 act: inactive; MrgX1 antag: inactive; RGS4 inh: inactive; MrgX1 ag: inactive; MrgX1 PAM: inactive

Results for O=C1CC(c2ccco2)CC(O)=C1C=Nc1cc(Cl)ccc1O (stereo not drawn) ?
RGS4 act: inactive; MrgX1 antag: inactive; RGS4 inh: inactive; MrgX1 ag: inactive; MrgX1 PAM: 10.1; MrgX1 PAM conf: 41.2%; HEK293 Ca flux: inactive; HEK293 Ca counter: inactive; HEK293 Ca cntr2: inactive
